Only a selection was taken, and hits are over-represented in it overall.
Diaphorase act = activates diaphorase or chemically reduces, flagging diaphorase assay artifacts; activation factor at 20 µM; hit rate 0.005% among 190,000; Diaphorase/resazurin coupled assay, resorufin fluorescence, 16 min; hits give high values; 1 = vehicle wells, 0 = NADH-free wells; AID 1229;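 active = diaphorase activity raised at least twofold by the compound at 20 µM; inactive = activation factor below 2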
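Material: Clostridium kluyveri diaphorase, purified enzyme; Quantity: enzyme 0.07 U/mL final; Medium: HEPES pH 7.4 buffer with MgCl2 and Tween 20; Dosing: single compound dose of 20 µM, 1% DMSO final; Schedule: 16 min reaction at room temperature; Measured by: red resorufin fluorescence at 544/590 nm excitation/emission.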
Redox H2O2 prof = compounds producing H2O2 with reducing agent – biochemical, NIH compound library profiling, artefact control for MLSCN library redox annotation, primary screen; DTT-dependent redox cycling H2O2, phenol red/HRP absorbance; 100% = 100 µM peroxide control, 0% = buffer; activation, % at 10 µM; hit rate 0.03% among 200,000; AID 878;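 active = activation of at least 50% relative to the plate's high and low controls in the primary single-dose screen; inactive = activation below 50%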;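 also: compound incubated with DTT at 0.8 mM final as the reducing agent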
Lmaj promast = reduces viability of Leishmania major promastigotes; resazurin fluorescence viability; inhibition, % at 10 µM; hit rate 9% among 200,000;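 also: promastigotes grown with compound for 44 hours at 28 °C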
Diaph inh CS = counter-screen for diaphorase-based assays: diaphorase inhibitors and chemical oxidizers. diaphorase resazurin-to-resorufin fluorescence, NADH, 16 min; bacterial (C. kluyveri) enzyme, not human. inhibition, % at 20 µM. hit rate 0.69% among 190,000;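 active = primary screen inhibition at 20 µM above a set limit, cut at about 50% in these data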;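 also: plate controls were DMSO with full reaction for no effect and wells lacking NADH for full effect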
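System: Bacterial diaphorase enzyme (C. kluyveri) | Incubation: 16-min room-temperature incubation before reading | Benchmarks: No-NADH positive control and DMSO neutral control | Measured by: Resorufin fluorescence 544/590 nm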
PfGluPho inh = PfG6PD (Plasmodium falciparum) enzyme inhibition | AID 504690 | hit rate 0.78% among 350,000 | PfGluPho enzyme, NADPH resazurin-diaphorase fluorescence | inhibition, % at 20 µM;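 active = inhibition reaching at least a set limit at 20 µM in the primary screen, cut at about 59% in these data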;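 also: 0% = DMSO wells with substrate and 100% = DMSO wells lacking glucose-6-phosphate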
G6PDH CS = counter-screen for G6PDH assay hits: L. mesenteroides G6PDH inhibition; inhibition, % at 5 µM; Purified L. mesenteroides G6PDH, diaphorase/resazurin coupled fluorescence, 45 min; hit rate 0.12% among 200,000
* = called active by the depositor; x = no result shown. Rule as the data show it, unless noted: active = inhibition above about 50%; inactive = the rest.

SMILES	Diaphorase act	Redox H2O2 prof	Lmaj promast	Diaph inh CS	PfGluPho inh	G6PDH CS
N=c1c(S(=O)(=O)c2ccccc2)cc2c(=O)n3ccccc3nc2n1Cc1ccco1	0.5	1	45	51*	15	0
Cc1cc(C(C)(C)C)cc(C)c1S(=O)(=O)N1CC(=O)Nc2ccccc21	x	x	x	x	-6	x
CC(C)c1ccccc1NC(=O)COc1ccc(C(=O)NCCc2ccccc2)cc1	0.9	0	71*	12	2	-7
Cc1ccc2c(c1)N(CCC(=O)NC1CCCCC1)C(=O)CO2	x	x	x	x	6	x
CN(Cc1ccccc1)c1nc2c(c(=O)[nH]c(=O)n2C)n1Cc1ccccc1Cl	0.8	2	70*	22	-6	-10
CCOC(=O)N1CCN(S(=O)(=O)c2ccc(C(=O)NNc3nc4c(C)cc(C)cc4s3)cc2)CC1	0.9	0	88*	10	-11	8
O=S(=O)(/N=C(/Nc1ccc(Cl)c(S(=O)(=O)N2CCOCC2)c1)c1ccc(F)cc1)c1ccccc1	x	x	x	x	14	x
CC(C)(C)n1nnnc1C(c1ccc(Cl)cc1)N(Cc1cccnc1)Cc1ccco1 (stereo not given)	0.8	2	100*	24	-9	0
O=C(Nc1nc(-c2ccccn2)cs1)c1ccc(Br)s1	0.9	1	100*	12	-19	17
Cc1cc(C#N)c(C)n1-c1cc(S(=O)(=O)N2CCOCC2)ccc1N1CCCC1	0.8	1	47	15	57	-2
O=S(=O)(NCCSc1ccc(Cl)cc1)c1ccc(F)cc1	0.8	-5	5	21	3	0
CCOC(=O)C1(Cc2cccc(F)c2)CCN(Cc2cnn(CC)c2)CC1	0.9	-2	37	11	-18	1
COc1cc(Nc2ncnc(N)n2)cc(OC)c1	x	x	x	x	1	x
COc1ccccc1N1CC(C)(C)C(=O)N(C(=O)c2ccc(C)cc2)C1=S	x	x	x	x	10	x
COc1cccc(CC(NC(C)=O)C(=O)NC2CCN(C(=O)Nc3ccc(C)cc3)CC2)c1 (stereo not given)	x	x	x	x	-17	x
COc1ccccc1N1CCN(C2CCN(C(=O)COc3cccc(C)c3)CC2)CC1	0.8	0	56*	17	-5	-1
COc1cccc(OC)c1-c1nn2c(-c3cc(-c4ccccc4)n[nH]3)nnc2s1	0.8	4	61*	15	32	0
Cc1ccc([N+](=O)[O-])cc1-c1[nH]c(-c2ccc(O)c(O)c2)nc1-c1ccccc1	0.4	0	4	64*	8	7
CCN(CC)S(=O)(=O)c1cc(NC(=O)C(C)N2CCc3ccccc32)ccc1C (stereo not given)	0.7	-2	24	28	11	5
CCN1C[C@@H]2[C@@H]3C(=O)N(Cc4ccccc4)C(=O)[C@@H]3[C@](Cc3ccccc3)(C(=O)OC)N2C1=NC	x	x	x	x	1	x
COc1ccc(C(C)=O)cc1CSc1nnnn1-c1ccc(O)cc1	x	x	x	x	-10	x
C/C(Cn1nnc2ccccc21)=N\NC(=O)c1ccc(Br)cc1	1	-1	2	2	9	1
COc1ccc(S(=O)(=O)N2CCN(c3ccc4nnc(-c5ccc(F)cc5)n4n3)CC2)cc1	0.5	-1	99*	47	39	6
N#C/C(=C\c1ccc(O)c([N+](=O)[O-])c1)c1nc2ccccc2s1	0	0	-10	97*	-3	5
CC[C@H](C)[C@@H](C(=O)NCCCCCCCCCCC(=O)N1CCNCC1)n1cc(CCCCN=C(N)N)nn1	x	x	x	x	10	x
SMILES	Diaphorase act	Redox H2O2 prof	Lmaj promast	Diaph inh CS	PfGluPho inh	G6PDH CS
CC1CCN(c2nc(-c3ccncc3)nc3ccccc23)CC1	0.7	0	99*	27	-7	8
CC(C)=CCC/C(C)=C/CCC(C)NCCN1CCNCC1 (stereo not given)	1.1	-1	101*	-9	x	3
CC(OC(=O)Cc1n[nH]c(=O)c2ccccc12)C(=O)N(C)c1ccccc1 (stereo not given)	x	x	x	x	10	x
CC(=O)Nc1cc(C(=O)NCc2ccco2)ccc1Sc1ccc(F)cc1	1	1	5	-1	-19	12
O=S(=O)(NC1CC(NS(=O)(=O)OCC(Cl)(Cl)Cl)C2CCCCC12)OCC(Cl)(Cl)Cl (stereo not given)	x	x	x	x	9	x
Cc1nc(NC(=O)c2ccccc2)sc1-c1csc(N)n1	0.9	0	15	14	28	1
CC1CCCCN1C(=O)CSc1nc2cc3c(cc2c(=O)n1Cc1ccc2c(c1)OCO2)OCO3 (stereo not given)	0.9	1	54*	12	2	-42
O=C(/C=C/c1ccoc1)c1ccccc1O	0.8	2	76*	20	-11	6
O=C(CSc1nnc(-c2ccncc2)o1)NCc1ccccc1	0.9	0	50*	7	9	10
CC(c1ccco1)N(C(=O)c1ccccc1NS(=O)(=O)c1cc([N+](=O)[O-])ccc1Cl)c1ccccn1 (stereo not given)	0.9	0	51*	8	-16	9
O=C(CCN1CCC(c2ccccc2)C1)c1ccccc1 (stereo not given)	1.1	2	48	-8	3	10
COc1cc2c(cc1OC)C(c1cc(C)ccc1C)CC(=O)N2 (stereo not given)	x	x	x	x	-27	x
Cc1ccc2[nH]c(C(=O)NCCN3CCCC3)cc2c1	x	x	x	x	-15	x
S=c1[nH]nc(-c2cc(-c3ccccc3)n[nH]2)n1/N=C/C=C/c1ccco1	x	x	x	x	30	x
O=C(Nc1cccc(F)c1)c1ccc(Br)o1	1	0	68*	-2	18	9
CC(=O)Nc1ccc(SCC(=O)c2cc(C)n(-c3ccccc3F)c2C)cc1	0.7	0	81*	28	45	8
COc1ccc(CCN2C(=O)CC(N3CCN(S(=O)(=O)c4ccccc4)CC3)C2=O)cc1 (stereo not given)	0.9	0	63*	10	-13	4
CC(=O)CCS(=O)(=O)c1ccc(Oc2ccc(S(=O)(=O)CCC(C)=O)cc2)cc1	1	0	54*	5	-3	8
Cc1ccc(C(C)C)cc1OCC(=O)N/N=C/c1ccc2c(c1)OCCO2	0.7	0	90*	28	-1	-4
Cc1cc(C2C(C#N)=C(N)Oc3n[nH]c(C)c32)c(C)s1 (stereo not given)	1	-3	33	-5	-4	5
O=C(Nc1ccc2nc(-c3ccccn3)c(-c3ccccn3)nc2c1)N1CCOCC1	0.4	0	-2	58*	6	25
O=C(N/N=C/c1ccco1)c1cc(-c2ccccc2)nc2ccccc12	x	x	x	x	-9	x
COc1ccc(OC)c(S(=O)(=O)N(C)CC(=O)Nc2ccccc2OC)c1	0.9	2	0	8	-9	-14
CCCOc1ccc(C(O)C(CN2CCOCC2)c2ccccc2)cc1 (stereo not given)	0.9	0	89*	12	3	2
Cn1c(=O)c2c(SCC(=O)N3CCCCC3)nc(-c3ccccc3F)nc2n(C)c1=O	x	x	x	x	-20	x
